Experimental data taken from ChEMBL document CHEMBL2203154, “Synthesis, characterization and biological studies of diosgenyl analogues” (Bioorg Med Chem Lett, 2012).

Legend:
MDA-MB-231 = assay: Cytotoxicity against human MDA-MB-231 cells after 48 hrs by MTT assay; type: functional, cell-based; conditions: MDA-MB-231, 48 h
Summary of the method: (§1)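 MTT assay on tumor cells exposed to compound for 48 h. IC50 is the concentration (μM) that inhibits growth by 50% relative to untreated cells. Values are means of at least 3 independent assays per compound.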

Mus musculus [1] = assay: Antiinflammatory activity in Kunming mouse assessed as inhibition of xylene-induced ear edema at 100 mg/kg, po administered for 3 days followed by xylene-challenge at 2 hrs post-last dose measured after 1 hr relative to vehicle-treated control; type: functional
Summary of the method: (§2)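 Oral gavage in mice, test compounds suspended in 0.5% CMC at 100 mg/kg; aspirin group at 50 mg/kg. Ear edema induced with xylene; inhibition calculated versus the CMC vehicle group. Ten animals per group; data as mean ± SD, with significance versus CMC at p<0.05 or p<0.01.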

HepG2 = assay: Cytotoxicity against human HepG2 cells after 48 hrs by MTT assay; type: functional, cell-based; conditions: HepG2, 48 h; summary of the method: as §1
[2] = Cytotoxicity against mouse C26 cells after 48 hrs by MTT assay; type: functional, cell-based; conditions: C26, 48 h; summary of the method: as §1
Mus musculus [3] = assay: Antiinflammatory activity in Kunming mouse assessed as inhibition of xylene-induced ear edema at 50 mg/kg, po administered for 3 days followed by xylene-challenge at 2 hrs post-last dose measured after 1 hr relative to vehicle-treated control; type: functional; summary of the method: as §2

Which results are given for C[C@@H]1CC[C@@]2(OC1)O[C@H]1C[C@H]3[C@@H]4CC=C5C[C@@H](OC(=O)CC[C@@H](N)C(=O)O[C@H]6CC[C@@]7(C)C(=CC[C@H]8[C@@H]9C[C@@H]%10O[C@]%11(CC[C@@H](C)CO%11)[C@@H](C)[C@@H]%10[C@@]9(C)CC[C@@H]87)C6)CC[C@]5(C)[C@H]4CC[C@]3(C)[C@H]1[C@@H]2C?
IC50 (MDA-MB-231): > 50 µM; inhibition in vivo at 100 mg/kg (Mus musculus [1]): 19.1%; IC50 (HepG2): > 50 µM; IC50 [2]: > 50 µM

What does the source list for C[C@@H]1CC[C@@]2(OC1)O[C@H]1C[C@H]3[C@@H]4CC=C5C[C@@H](O)CC[C@]5(C)[C@H]4CC[C@]3(C)[C@H]1[C@@H]2C [DISOGENIN]?
IC50 (MDA-MB-231): > 50 µM; inhibition in vivo at 100 mg/kg (Mus musculus [1]): 32.2%; IC50 (HepG2): > 50 µM; IC50 [2]: > 50 µM

For C[C@@H]1CC[C@@]2(OC1)O[C@H]1C[C@H]3[C@@H]4CC=C5C[C@@H](OC(=O)[C@H](C)NC(=O)c6ccccc6O)CC[C@]5(C)[C@H]4CC[C@]3(C)[C@H]1[C@@H]2C, which IC50 (MDA-MB-231) is on record?
The IC50 was over 50 µM.

And the inhibition in vivo at 100 mg/kg (Mus musculus [1])?
Its inhibition in vivo at 100 mg/kg is 35.8%.

And the IC50 (HepG2)?
Its IC50 is over 50 µM.

What about the IC50 [2] of the same molecule?
The IC50 was over 50 µM.

Which IC50 (MDA-MB-231) does the source give for C[C@@H]1CC[C@@]2(OC1)O[C@H]1C[C@H]3[C@@H]4CC=C5C[C@@H](O[C@@H]6O[C@H](CO)[C@@H](O[C@@H]7O[C@H](CO)[C@@H](O)[C@H](O)[C@H]7O)[C@H](O)[C@H]6O[C@@H]6O[C@@H](C)[C@H](O)[C@@H](O)[C@H]6O)CC[C@]5(C)[C@H]4CC[C@]3(C)[C@H]1[C@@H]2C [DELTONIN] here?
Its IC50 is 1.58 µM.

And the IC50 (HepG2)?
Its IC50 is 7.66 µM.

And the IC50 [2]?
Its IC50 is 1.22 µM.

Which IC50 (MDA-MB-231) does the source give for C[C@@H]1CC[C@@]2(OC1)O[C@H]1C[C@H]3[C@@H]4CC=C5C[C@@H](OC(=O)CCCCCN)CC[C@]5(C)[C@H]4CC[C@]3(C)[C@H]1[C@@H]2C here?
Its IC50 is 7.6 µM.

And the inhibition in vivo at 100 mg/kg (Mus musculus [1])?
Its inhibition in vivo at 100 mg/kg is 38.6%.

And the IC50 (HepG2)?
The IC50 was 14.6 µM.

And the IC50 [2]?
Its IC50 is 4.7 µM.

For C[C@@H]1CC[C@@]2(OC1)O[C@H]1C[C@H]3[C@@H]4CC=C5C[C@@H](OC(=O)[C@H](C)N)CC[C@]5(C)[C@H]4CC[C@]3(C)[C@H]1[C@@H]2C, which IC50 (MDA-MB-231) is on record?
The IC50 was over 50 µM.

And the inhibition in vivo at 100 mg/kg (Mus musculus [1])?
The inhibition in vivo at 100 mg/kg was 28.6%.

What about the IC50 (HepG2) of the same molecule?
The IC50 was over 50 µM.

What about the IC50 [2] of the same molecule?
The IC50 was over 50 µM.

Which IC50 (MDA-MB-231) does the source give for CC(=O)Oc1ccccc1C(=O)O[C@H]1CC[C@@]2(C)C(=CC[C@H]3[C@@H]4C[C@@H]5O[C@]6(CC[C@@H](C)CO6)[C@@H](C)[C@@H]5[C@@]4(C)CC[C@@H]32)C1 here?
The IC50 was over 50 µM.

And the inhibition in vivo at 100 mg/kg (Mus musculus [1])?
The inhibition in vivo at 100 mg/kg was 46.5%.

What about the IC50 (HepG2) of the same molecule?
Its IC50 is over 50 µM.

What about the IC50 [2] of the same molecule?
Its IC50 is over 50 µM.

With CC(=O)Oc1ccccc1C(=O)NCC(=O)O[C@H]1CC[C@@]2(C)C(=CC[C@H]3[C@@H]4C[C@@H]5O[C@]6(CC[C@@H](C)CO6)[C@@H](C)[C@@H]5[C@@]4(C)CC[C@@H]32)C1 as the molecule, how does the IC50 (MDA-MB-231) read?
The IC50 was over 50 µM.

What about the inhibition in vivo at 100 mg/kg (Mus musculus [1]) of the same molecule?
The inhibition in vivo at 100 mg/kg was 39.1%.

And the IC50 (HepG2)?
Its IC50 is over 50 µM.

And the IC50 [2]?
Its IC50 is over 50 µM.

With C[C@@H]1CC[C@@]2(OC1)O[C@H]1C[C@H]3[C@@H]4CC=C5C[C@@H](OC(=O)CC[C@@H](NC(=O)c6ccccc6O)C(=O)O[C@H]6CC[C@@]7(C)C(=CC[C@H]8[C@@H]9C[C@@H]%10O[C@]%11(CC[C@@H](C)CO%11)[C@@H](C)[C@@H]%10[C@@]9(C)CC[C@@H]87)C6)CC[C@]5(C)[C@H]4CC[C@]3(C)[C@H]1[C@@H]2C as the molecule, how does the IC50 (MDA-MB-231) read?
The IC50 was over 50 µM.

What about the inhibition in vivo at 100 mg/kg (Mus musculus [1]) of the same molecule?
Its inhibition in vivo at 100 mg/kg is 30.1%.

And the IC50 (HepG2)?
The IC50 was over 50 µM.

And the IC50 [2]?
Its IC50 is over 50 µM.

For C[C@@H]1CC[C@@]2(OC1)O[C@H]1C[C@H]3[C@@H]4CC=C5C[C@@H](OC(=O)CCCCCNC(=O)c6ccccc6O)CC[C@]5(C)[C@H]4CC[C@]3(C)[C@H]1[C@@H]2C, which IC50 (MDA-MB-231) is on record?
Its IC50 is over 50 µM.

What about the inhibition in vivo at 100 mg/kg (Mus musculus [1]) of the same molecule?
Its inhibition in vivo at 100 mg/kg is 42.6%.

What about the IC50 (HepG2) of the same molecule?
Its IC50 is over 50 µM.

And the IC50 [2]?
The IC50 was over 50 µM.

With CC(=O)Oc1ccccc1C(=O)O [ASPIRIN] as the molecule, how does the inhibition in vivo at 50 mg/kg (Mus musculus [3]) read?
The inhibition in vivo at 50 mg/kg was 31.9%.

For C[C@@H]1CC[C@@]2(OC1)O[C@H]1C[C@H]3[C@@H]4CC=C5C[C@@H](OC(=O)CN)CC[C@]5(C)[C@H]4CC[C@]3(C)[C@H]1[C@@H]2C [GLYCINE DIOSGENYL ESTER], which IC50 (MDA-MB-231) is on record?
The IC50 was 48.2 µM.

What about the inhibition in vivo at 100 mg/kg (Mus musculus [1]) of the same molecule?
Its inhibition in vivo at 100 mg/kg is 30.6%.

What about the IC50 (HepG2) of the same molecule?
Its IC50 is over 50 µM.

What about the IC50 [2] of the same molecule?
The IC50 was over 50 µM.
